Values after ≈ are worked out from the molar mass of the structure shown.
Legend:
HEp-2 [1] = experiment: Cytotoxicity against human Hep2 cells assessed as surviving fraction at 12.5 ug/ml after 48 hrs by SRB assay relative to control; type: functional
Procedure, shortened: (§1)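 SRB assay per Skehan: compounds at 5.0, 12.5, 25 and 50 were added to cell monolayers in triplicate wells per dose for 48 h at 37 °C, 5% CO2. Cells were then fixed and stained with SRB, excess stain was removed with acetic acid, and bound dye was recovered in Tris EDTA. Surviving fraction was plotted against concentration, and IC50 was read from the dose–response curves.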

HeLa [2] = experiment: Cytotoxicity against human HeLa cells assessed as surviving fraction at 5 ug/ml after 48 hrs by SRB assay relative to control; type: functional; procedure, shortened: as §1
Aspergillus flavus = experiment: Antifungal activity against Aspergillus flavus at 5 mg/ml by agar disc diffusion method; type: functional; settings: read-out: DIZ
HCT-116 [3] = experiment: Cytotoxicity against human HCT116 cells assessed as surviving fraction at 5 ug/ml after 48 hrs by SRB assay relative to control; type: functional; procedure, shortened: as §1
HCT-116 [4] = experiment: Cytotoxicity against human HCT116 cells after 48 hrs by SRB assay; type: functional, cell-based; settings: HCT-116, 48 h; procedure, shortened: as §1
HCT-116 [5] = experiment: Cytotoxicity against human HCT116 cells assessed as surviving fraction at 25 ug/ml after 48 hrs by SRB assay relative to control; type: functional; procedure, shortened: as §1
Micrococcus luteus = experiment: Antibacterial activity against Sarcina lutea ATCC 934 at 5 mg/ml after 24 hrs by agar disc diffusion method; type: functional; settings: ATCC 934, 24 h, read-out: DIZ
Procedure, shortened: (§2)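 Agar well-diffusion using 1 cm wells, each loaded with 100 of compound solution (5 mg/mL in DMF). Bacteria were maintained on nutrient agar and plated as a standard suspension. Plates were incubated 24 h at 35 °C, and inhibition zone diameters were measured.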

Escherichia coli = experiment: Antibacterial activity against Escherichia coli NCTC 10416 at 5 mg/ml after 24 hrs by agar disc diffusion method; type: functional; settings: NCTC 10416, 24 h, read-out: DIZ; procedure, shortened: as §2
HeLa [6] = experiment: Cytotoxicity against human HeLa cells assessed as surviving fraction at 12.5 ug/ml after 48 hrs by SRB assay relative to control; type: functional; procedure, shortened: as §1
HeLa [7] = experiment: Cytotoxicity against human HeLa cells after 48 hrs by SRB assay; type: functional, cell-based; procedure, shortened: as §1
HepG2 [8] = experiment: Cytotoxicity against human HepG2 cells after 48 hrs by SRB assay; type: functional, cell-based; settings: HepG2, 48 h; procedure, shortened: as §1
Staphylococcus aureus = experiment: Antibacterial activity against Staphylococcus aureus NCTC 7447 at 5 mg/ml after 24 hrs by agar disc diffusion method; type: functional; settings: NCTC 7447, 24 h, read-out: DIZ; procedure, shortened: as §2
MCF7 [9] = experiment: Cytotoxicity against human MCF7 cells after 48 hrs by SRB assay; type: functional, cell-based; settings: MCF7, 48 h; procedure, shortened: as §1
MCF7 [10] = experiment: Cytotoxicity against human MCF7 cells assessed as surviving fraction at 25 ug/ml after 48 hrs by SRB assay relative to control; type: functional; procedure, shortened: as §1
HepG2 [11] = experiment: Cytotoxicity against human HepG2 cells assessed as surviving fraction at 25 ug/ml after 48 hrs by SRB assay relative to control; type: functional; procedure, shortened: as §1
MCF7 [12] = experiment: Cytotoxicity against human MCF7 cells assessed as surviving fraction at 50 ug/ml after 48 hrs by SRB assay relative to control; type: functional; procedure, shortened: as §1
[13] = Antitumor activity against mouse EAC cells assessed as inhibition of cell viability at 100 ug/ml by Trypan blue assay; type: functional; settings: Ehrlich
Procedure, shortened: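 EAC cells were taken by needle aspiration of ascitic fluid from preinoculated mice and diluted 1:10 in saline. Then 0.1 mL of cell suspension, 0.8 mL RPMI 1640 and 0.1 mL compound were incubated 2 h at 37 °C. Dead cells were counted by trypan blue exclusion, and % non-viable = non-viable/total cells × 100.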

HCT-116 [14] = experiment: Cytotoxicity against human HCT116 cells assessed as surviving fraction at 12.5 ug/ml after 48 hrs by SRB assay relative to control; type: functional; procedure, shortened: as §1
HepG2 [15] = experiment: Cytotoxicity against human HepG2 cells assessed as surviving fraction at 5 ug/ml after 48 hrs by SRB assay relative to control; type: functional; procedure, shortened: as §1
HeLa [16] = experiment: Cytotoxicity against human HeLa cells assessed as surviving fraction at 50 ug/ml after 48 hrs by SRB assay relative to control; type: functional; procedure, shortened: as §1
HEp-2 [17] = experiment: Cytotoxicity against human Hep2 cells assessed as surviving fraction at 50 ug/ml after 48 hrs by SRB assay relative to control; type: functional; procedure, shortened: as §1
MCF7 [18] = experiment: Cytotoxicity against human MCF7 cells assessed as surviving fraction at 12.5 ug/ml after 48 hrs by SRB assay relative to control; type: functional; procedure, shortened: as §1
HEp-2 [19] = experiment: Cytotoxicity against human Hep2 cells assessed as surviving fraction at 5 ug/ml after 48 hrs by SRB assay relative to control; type: functional; procedure, shortened: as §1
MCF7 [20] = experiment: Cytotoxicity against human MCF7 cells assessed as surviving fraction at 5 ug/ml after 48 hrs by SRB assay relative to control; type: functional; procedure, shortened: as §1
HEp-2 [21] = experiment: Cytotoxicity against human Hep2 cells assessed as surviving fraction at 25 ug/ml after 48 hrs by SRB assay relative to control; type: functional; procedure, shortened: as §1
HepG2 [22] = experiment: Cytotoxicity against human HepG2 cells assessed as surviving fraction at 50 ug/ml after 48 hrs by SRB assay relative to control; type: functional; procedure, shortened: as §1
HCT-116 [23] = experiment: Cytotoxicity against human HCT116 cells assessed as surviving fraction at 50 ug/ml after 48 hrs by SRB assay relative to control; type: functional; procedure, shortened: as §1
HEp-2 [24] = experiment: Cytotoxicity against human Hep2 cells after 48 hrs by SRB assay; type: functional, cell-based; settings: HEp-2, 48 h; procedure, shortened: as §1
Bacillus subtilis = experiment: Antibacterial activity against Bacillus subtilis NCTC 1040 at 5 mg/ml after 24 hrs by agar disc diffusion method; type: functional; settings: NCTC 1040, 24 h, read-out: DIZ; procedure, shortened: as §2
Candida albicans = experiment: Antifungal activity against Candida albicans IMRU 3669 at 5 mg/ml by agar disc diffusion method; type: functional; settings: read-out: DIZ
HepG2 [25] = experiment: Cytotoxicity against human HepG2 cells assessed as surviving fraction at 12.5 ug/ml after 48 hrs by SRB assay relative to control; type: functional; procedure, shortened: as §1
HeLa [26] = experiment: Cytotoxicity against human HeLa cells assessed as surviving fraction at 25 ug/ml after 48 hrs by SRB assay relative to control; type: functional; procedure, shortened: as §1

Work on `COc1ccc(N2C(=O)N(c3ccc(SC)cc3)C(=N)C2=S)c(OC)c1` yielded an Activity (HEp-2 [1]) of 0.49, an Activity (HeLa [2]) of 0.74 and a zone of inhibition at 5000 µg/mL (Aspergillus flavus) of 14 mm. It also gave an Activity (HCT-116 [3]) of 0.74, an IC50 (HCT-116 [4]) of 10.6 µg/mL (≈ 27.4 µM) and an Activity (HCT-116 [5]) of 0.24. The zone of inhibition at 5000 µg/mL (Micrococcus luteus) was 18 mm, the zone of inhibition at 5000 µg/mL (Escherichia coli) was 19 mm and the Activity (HeLa [6]) was 0.37. It also gave an IC50 (HeLa [7]) of 9.83 µg/mL (≈ 25.4 µM), an IC50 (HepG2 [8]) of 11.8 µg/mL (≈ 30.5 µM) and a zone of inhibition at 5000 µg/mL (Staphylococcus aureus) of 18 mm. It also gave an IC50 (MCF7 [9]) of 12 µg/mL (≈ 31 µM), an Activity (MCF7 [10]) of 0.19 and an Activity (HepG2 [11]) of 0.19. It also gave an Activity (MCF7 [12]) of 0.28, an inhibition at 100 µg/mL [13] of 70% and an Activity (HCT-116 [14]) of 0.42. It also gave an Activity (HepG2 [15]) of 0.69, an Activity (HeLa [16]) of 0.22 and an Activity (HEp-2 [17]) of 0.27. The Activity (MCF7 [18]) was 0.49, the Activity (HEp-2 [19]) was 0.71 and the Activity (MCF7 [20]) was 0.68. It also gave an Activity (HEp-2 [21]) of 0.2, an Activity (HepG2 [22]) of 0.24 and an Activity (HCT-116 [23]) of 0.35. For the same molecule, the IC50 (HEp-2 [24]) was 12.1 µg/mL (≈ 31.2 µM), the zone of inhibition at 5000 µg/mL (Bacillus subtilis) was 18 mm and the zone of inhibition at 5000 µg/mL (Candida albicans) was 20 mm. The Activity (HepG2 [25]) was 0.47 and the Activity (HeLa [26]) was 0.2.

Molecule `COc1ccc(N2C(=O)N(c3ccc(C)cc3)C(=N)C2=S)c(OC)c1` has an Activity (HEp-2 [1]) of 0.31, an Activity (HeLa [2]) of 0.24 and a zone of inhibition at 5000 µg/mL (Aspergillus flavus) of 14 mm. It also gave an Activity (HCT-116 [3]) of 0.38, an IC50 (HCT-116 [4]) of 4.04 µg/mL (≈ 11.4 µM) and an Activity (HCT-116 [5]) of 0.2. For the same molecule, the zone of inhibition at 5000 µg/mL (Micrococcus luteus) was 25 mm, the zone of inhibition at 5000 µg/mL (Escherichia coli) was 25.5 mm and the Activity (HeLa [6]) was 0.14. The IC50 (HeLa [7]) was 2.97 µg/mL (≈ 8.36 µM), the IC50 (HepG2 [8]) was 6.78 µg/mL (≈ 19.1 µM) and the zone of inhibition at 5000 µg/mL (Staphylococcus aureus) was 22 mm. It also gave an IC50 (MCF7 [9]) of 4.34 µg/mL (≈ 12.2 µM), an Activity (MCF7 [10]) of 0.21 and an Activity (HepG2 [11]) of 0.23. For the same molecule, the Activity (MCF7 [12]) was 0.29, the inhibition at 100 µg/mL [13] was 70% and the Activity (HCT-116 [14]) was 0.15. For the same molecule, the Activity (HepG2 [15]) was 0.6, the Activity (HeLa [16]) was 0.26 and the Activity (HEp-2 [17]) was 0.3. For the same molecule, the Activity (MCF7 [18]) was 0.21, the Activity (HEp-2 [19]) was 0.6 and the Activity (MCF7 [20]) was 0.43. For the same molecule, the Activity (HEp-2 [21]) was 0.16, the Activity (HepG2 [22]) was 0.24 and the Activity (HCT-116 [23]) was 0.26. It also gave an IC50 (HEp-2 [24]) of 7.09 µg/mL (≈ 19.9 µM), a zone of inhibition at 5000 µg/mL (Bacillus subtilis) of 22.5 mm and a zone of inhibition at 5000 µg/mL (Candida albicans) of 17.5 mm. It also gave an Activity (HepG2 [25]) of 0.22 and an Activity (HeLa [26]) of 0.22.

From ChEMBL document CHEMBL1782009, “Synthesis and characterization of new types of halogenated and alkylated imidazolidineiminothiones and a comparative study of their antitumor, antibacterial, and antifungal activities” (Eur J Med Chem, 2011)
